Assay outcomes: PubChem BioAssay, several laboratories
A selection: hits, their analogues and other compounds. The true share with any hit is near 1.1%.
MT1-MMP act inh = inhibitors of human MT1-MMP activation | GFP/RFP ratio change, % at 20 µM | HT1080 RFP-PRO-GFP cells, GFP/RFP ratio fluorescence, overnight; percent of plate control window, DMSO zero | 360,000 compounds, 0.061% hits | P50281;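 active = GFP/RFP ratio change of at least 30% with cell ATP level not reduced by more than half and red fluorescence within 50% of control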
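Assay system: HT1080 cells carrying an RFP-PRO-GFP reporter | Dosing: Single dose of 20 µM compound, 1% DMSO final | Incubation: Cells overnight before dosing, compound overnight, 37 °C, 5% CO2 | Evaluation: GFP/RFP fluorescence ratio | Control set: DMSO and RFP-L50D-GFP cell wells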
core dimer inh = HCV core protein dimerization inhibition; 300,000 compounds, 0.33% hits; TR-FRET GST/Flag-core106 dimerization, 1536-well; inhibition, % at 5 µM;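 active = inhibition above the mean of all tested compounds plus 3 SD, set per screening campaign, cut at about 45% in these data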
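System – GST-tagged and Flag-tagged HCV core protein residues 1-106 · Repeats – one well for each compound · Technique – TR-FRET 671 and 617 nm emission · Doses – one concentration, 5 µM, in 0.5% DMSO · Times – 4 h, 22.5 °C incubation · Also added – Eu donor and XL665 acceptor anti-tag antibodies · Measure – percent inhibition of core106 dimerization signal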
DAGLB inh = blocks human DAGLB lipase activity; Q8NCG7; HEK293T DAGLB membrane lysate, EnzChek fluorogenic substrate; inhibition, % at 5.17 µM; 340,000 compounds, 0.059% hits; AID 504411; in the data active = inhibition above about 34%;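 also: 0% = enzyme with vehicle and 100% = wells lacking enzyme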
NR2E3 ag-1 = agonists of human nuclear receptor NR2E3; Q9Y5X4; AID 2300; GST-NR2E3/biotin-RetCOR TR-FRET, 1536-well; inhibition of corepressor binding, % at 4.78 µM; 320,000 compounds, 0.12% hits;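 active = percent inhibition above the cutoff of mean plus 3 SD of all tested compounds, set per screening campaign, cut at about 20% in these data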;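 also: 0% = DMSO wells and 100% = biotin wells as full block of FRET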
Target sequence (Q9Y5X4 whole entry, looked up): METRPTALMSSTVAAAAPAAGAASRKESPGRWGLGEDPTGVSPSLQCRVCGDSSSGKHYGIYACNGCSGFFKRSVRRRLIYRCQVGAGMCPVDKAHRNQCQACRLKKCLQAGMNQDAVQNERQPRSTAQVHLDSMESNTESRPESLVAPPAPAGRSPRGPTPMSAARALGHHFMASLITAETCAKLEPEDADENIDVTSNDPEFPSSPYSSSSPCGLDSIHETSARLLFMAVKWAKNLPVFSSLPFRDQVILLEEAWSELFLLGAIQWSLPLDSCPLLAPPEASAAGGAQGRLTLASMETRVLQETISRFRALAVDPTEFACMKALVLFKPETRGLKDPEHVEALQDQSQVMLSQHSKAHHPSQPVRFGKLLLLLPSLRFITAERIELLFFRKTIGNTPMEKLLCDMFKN
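Material: NR2E3–RetCOR corepressor complex / Incubation: Compound–protein incubation for 5 h at 4 °C / Dosing: compound at 4.8 µM, single dose / Detection: time-resolved FRET / Benchmarks: high control biotin, low control 0.6% DMSO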
Vif inh = blocks HIV Vif function; HEK293T cells, Vif self-association by quenched fluorescence, imaging, 24 h; inhibition, % at 7.49 µM; 340,000 compounds, 0.35% hits; in the data active = inhibition above about 50%, passing the limit was not always enough
NR2E3 ag-2 = human photoreceptor-specific nuclear receptor agonism; inhibition of corepressor binding, % at 3.98 µM; CHO-S Gal4-NCOR/VP16-NR2E3 two-hybrid, luciferase; 360,000 compounds, 0.35% hits;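 active = inhibition above the mean of all tested compounds plus 3 SD, cut at about 70% in these data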;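 also: 0% = DMSO with NR2E3 transfected cells and 100% = cells lacking NR2E3 construct; higher means lower luciferase signal from less NR2E3 corepressor binding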
NR2E3 ag conf = NR2E3 agonism confirmed in two-hybrid assay. CHO-S mammalian two-hybrid NR2E3-NCOR, luciferase luminescence. shares compounds with NR2E3 ag-2. AID 624378. inhibition, % at 3.98 µM. 2,300 compounds, 51% hits;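 active = average inhibition above a cutoff equal to the mean inhibition of all tested compounds plus one SD, cut at about 70% in these data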;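 also: 0% = DMSO in NR2E3 cells and 100% = DMSO in cells lacking NR2E3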
GAL4-VP16 luc = GAL4-VP16 reporter inhibition in NR2E3 agonist counterscreen. shares compounds with NR2E3 ag-2. CHO-S GAL4-VP16 luciferase reporter, luminescence. inhibition, % at 3.98 µM. 2,300 compounds, 29% hits. AID 624379;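 active = mean inhibition above a cutoff equal to the average over all tested compounds plus one standard deviation, cut at about 70% in these data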;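 also: luciferase from a UAS reporter driven by GAL4-VP16 transactivation; 0% = DMSO with VP16-transfected cells and 100% = DMSO with cells lacking VP16; higher means less reporter light so more repression of VP16 activity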
An asterisk follows results filed as active; . = no result shown.

SMILES | MT1-MMP act inh | core dimer inh | DAGLB inh | NR2E3 ag-1 | Vif inh | NR2E3 ag-2 | NR2E3 ag conf | GAL4-VP16 luc
O=S(=O)(c1ccc(NC(=S)N/N=C/c2ccc(O)c(O)c2)cc1)N1CCOCC1 | 7.0 | -4.0 | 9.2 | 2.2 | -10.9 | 14.5 | . | .
CCOC(=O)C1=C[C@@H](c2ccccc2)N(S(=O)(=O)c2ccc(C)cc2)[C@H]1c1ccccc1Cl | -10.1 | . | . | . | 24.0 | 13.0 | . | .
C#CCNC(=O)C[C@@H]1C[C@@]2(C(=O)OC)CC(C)(C)CC=C2N(CCCCCCCC)C1=O | -3.5 | . | . | . | . | . | . | .
CCCCCc1ccc(-c2cn(Cc3ccc(C)cc3)nn2)cc1 | 0.2 | -2.1 | -17.2 | 4.1 | -5.9 | -24.5 | . | .
O=C(Nc1cccc(Cl)c1N1CCOCC1)c1cccnc1Cl | 1.1 | 5.1 | -2.4 | 4.0 | 3.3 | -9.0 | . | .
Cc1cc(C)n2nc(SCc3cccc(S(=O)(=O)N(C)C)c3)nc2n1 | 3.1 | -0.4 | -1.5 | 1.5 | 4.1 | 13.3 | . | .
CC(C)c1cc(Cn2c3ccccc3c(=O)n2C(C)Cn2cc(-c3ccccc3)nn2)on1 (stereo unspecified) | 0.7 | . | . | . | . | . | . | .
O=C(Nc1ccc(N2CCOCC2)cc1)c1ccc2nc(-c3ccco3)c(-c3ccco3)nc2c1 | 2.7 | 13.6 | 9.7 | 0.1 | -2.1 | -13.9 | . | .
Nc1nc(-c2ccccc2)nn1C(=O)Cc1ccccc1 | 2.9 | -13.3 | -1.0 | 2.6 | -0.5 | 81.7* | 1.2 | -2.8
Cc1ccc(S(=O)(=O)NC(=O)Cn2nnc(-c3ccccc3)c2COc2ccc3ccccc3c2)cc1 | 3.5 | . | . | . | 0.3 | 5.4 | . | .
COc1cccc(S(=O)(=O)NCc2ccc(C(=O)Nc3ccc(Cl)c(Cl)c3)cc2)c1 | 1.8 | 15.4 | -1.8 | 4.9 | -28.7 | 13.3 | . | .
CCOc1ccc(OCCSc2nc3ccccc3[nH]2)cc1 | -8.9 | -1.9 | -3.7 | 0.6 | -26.8 | 9.5 | . | .
Cn1nnnc1Sc1ncnc2scc(-c3ccccc3Cl)c12 | -4.3 | . | 0.9 | 1.1 | -0.6 | 66.4 | 34.2 | 52.0
COc1ccccc1C(=O)NCc1ccccn1 | -2.0 | 15.9 | 0.3 | 2.2 | -10.1 | 6.4 | . | .
COc1ccc(NS(=O)(=O)c2ccc(-n3nnc4ccccc43)c([N+](=O)[O-])c2)cc1 | -5.1 | 4.2 | -0.9 | -1.1 | -9.3 | 53.9 | 44.9 | 45.1
CC(=O)Nc1ccc(S(=O)(=O)NCCSCc2ccccc2Cl)cc1 | 4.2 | -2.1 | -1.0 | 4.1 | -2.7 | 71.0* | 82.1* | 64.6
CCN(CC(=O)NCc1ccc(Cl)cc1)C(=O)c1ccc2cc(OC)ccc2c1 | -2.2 | 3.6 | -2.4 | 8.2 | -7.9 | 51.0 | 28.2 | 61.3
CCOc1ccc(CN(C)c2ccc(S(=O)(=O)N3CCN(C)CC3)cc2[N+](=O)[O-])cc1OC | 4.3 | . | 1.1 | 3.1 | -1.8 | 65.7 | 77.6* | 68.5
O=c1[nH]c2ccc(S(=O)(=O)N3CCN(c4ccccc4F)CC3)cc2s1 | 3.4 | 18.7 | 1.6 | -1.1 | . | 50.2 | 60.2 | 51.1
COc1ccccc1CNC(=O)c1cc(S(=O)(=O)N2CCCCC2)c[nH]1 | 0.9 | 6.2 | -1.2 | 4.9 | -6.5 | -13.1 | . | .
Nc1cc(S(=O)(=O)Nc2cc(Cl)ccc2Cl)ccc1N1CCOCC1 | 8.3 | 5.5 | 1.6 | -2.5 | . | 52.8 | 38.2 | 47.0
COc1ccc(NS(=O)(=O)c2ccc(C(=O)N3CCCCCC3)cc2)cc1 | 5.1 | . | -1.3 | . | -13.2 | 75.6* | 36.8 | 48.2
CC(C)COC(=O)NCCOC(=O)Nc1cccc(Cl)c1 | 0.2 | -2.1 | -2.9 | 0.5 | . | 72.6* | 88.9* | 72.4*
Cc1csc(NC(=O)c2ccc(Cn3nc(C)c(Br)c3C)o2)n1 | 2.9 | 4.5 | -0.6 | -1.9 | -19.2 | 78.5* | 73.5* | 62.0
CCN(CC)S(=O)(=O)c1ccc(NC(=O)Nc2cccc(C(F)(F)F)c2)cc1 | -10.0 | 0.9 | -1.1 | 2.2 | -39.4 | 69.7 | 74.7* | 41.9
SMILES | MT1-MMP act inh | core dimer inh | DAGLB inh | NR2E3 ag-1 | Vif inh | NR2E3 ag-2 | NR2E3 ag conf | GAL4-VP16 luc
Cc1cc(F)ccc1NC(=O)CCc1ccc(S(=O)(=O)N2CCOCC2)cc1 | 0.0 | . | -0.1 | -1.4 | 0.2 | 1.6 | . | .
COc1ccc(/C=C2\SC(=S)N(CCC(=O)Nc3ccccc3C(=O)O)C2=O)cc1 | 2.9 | 1.7 | 1.1 | 1.8 | -1.7 | -22.6 | . | .
CCOC(=O)N1CCN(C(=O)c2cc(COc3ccc4ncccc4c3)on2)CC1 | 7.2 | 1.2 | -1.4 | 3.7 | -28.6 | 65.0 | 82.9* | 75.8*
CNc1snc(C)c1C(=O)OCC(=O)c1cc(F)ccc1OC | 5.3 | . | -2.8 | -0.5 | -6.2 | 28.1 | . | .
COc1ccc(CNc2ncnc3sccc23)cc1 | -3.5 | 0.5 | 2.0 | 3.8 | -5.2 | 93.6* | 81.6* | 62.6
CC(C)(C)n1nnnc1C(c1ccccc1)N1CCN(c2ccccn2)CC1 (stereo unspecified) | 7.5 | . | . | . | . | 2.6 | . | .
OC(c1ccc(F)c(F)c1)c1nc(-c2ccncc2)cs1 (stereo unspecified) | 0.3 | . | . | . | -21.0 | 27.9 | . | .
CC1(c2ccc(C#N)cc2)NC(=O)N(CC(=O)Nc2cc(S(=O)(=O)N3CCOCC3)ccc2Cl)C1=O (stereo unspecified) | 1.8 | -0.3 | 1.7 | -1.1 | 12.3 | -7.7 | . | .
O=C(NCCC(=O)N1CCN(C(=O)c2ccco2)CC1)c1ccc(Br)cc1 | -0.8 | -7.4 | 0.6 | -5.2 | -2.4 | 8.0 | . | .
CC1CC(C)CN(c2cc(N(C)CCO)c([N+](=O)[O-])c3nonc23)C1 (stereo unspecified) | 10.7 | 0.8 | 3.7 | 0.4 | -4.4 | -3.8 | . | .
Fc1ccc(-n2nnnc2-c2cnc(-c3cccs3)nc2C(F)(F)F)cc1 | -3.8 | 16.6 | -11.4 | 0.0 | -7.2 | 88.3* | 91.6* | 68.9
Cn1c(=O)n(C)c2cc(NS(=O)(=O)c3ccc(C(C)(C)C)cc3)ccc21 | 3.1 | 6.1 | 2.9 | 2.4 | -9.3 | 63.2 | 82.4* | 75.6*
CN(C)c1nc(=NCc2ccco2)ss1 | 1.9 | 5.2 | -1.5 | -5.4 | -2.7 | 76.4* | 9.4 | -7.6
Cc1ccc(S(=O)(=O)N2[C@@H](c3ccc(Br)cc3)C(C(=O)O)=CC[C@H]2c2ccc(Cl)c(Cl)c2)cc1 | -3.5 | . | 6.2 | . | -4.3 | 75.6* | 73.9* | 42.3
COc1cccc(NC(=O)CN(C)C(=O)Cc2c(C)nc3ccccc3c2C)c1 | -9.2 | . | 0.2 | 4.0 | -1.5 | -30.1 | . | .
